Results: ChEMBL document CHEMBL4196091 (Eur J Med Chem, 2018)
The source made the active and inactive calls. The calls are words filed in the database; no cut-off is given here.

Experiments:
HT-29 [1] = experiment: Antiproliferative activity against human HT-29 cells after 2 days by MTT assay; format: functional, cell-based; conditions: HT-29, 48 h
HEK293 = experiment: Antiproliferative activity against HEK293 cells after 2 days by MTT assay; format: ADME, cell-based; conditions: Homo sapiens, HEK293, 48 h
A549 [2] = experiment: Antiproliferative activity against human A549 cells after 2 days by MTT assay; format: functional, cell-based; conditions: A549, 48 h
MCF7 = experiment: Antiproliferative activity against human MCF7 cells after 2 days by MTT assay; format: functional, cell-based; conditions: MCF7, 48 h
A549 [3] = experiment: Cell cycle arrest in human A549 cells assessed as accumulation at G0/G1 phase at 15 nM after 24 hrs by propidium iodide staining based flow cytometry (reference value: 73 +/- 3%); format: functional
How it was run: (§1)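 A549 cells maintained in DMEM (1 g/L glucose, 2 mM glutamine, penicillin/streptomycin/amphotericin B, 10% FBS) and treated for 24 h. Cells were then fixed, RNase-treated and stained with propidium iodide. DNA content was measured by flow cytometry to give cell-cycle phase distribution, including a sub-G1 peak. Data are means (±SD) of two experiments.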

HT-29 [4] = experiment: Inhibition of VEGF protein secretion in human HT-29 cells assessed as VEGF protein level at […] after 48 hrs by ELISA (reference value: 100%); format: functional; set-up: scale not given: the % may be the effect or the level left
HT-29 [5] = experiment: Downregulation of c-Myc gene expression in human HT-29 cells assessed as c-Myc mRNA level at […] after 48 hrs by RT-PCR method (reference value: 100%); format: functional
A549 [6] = experiment: Cell cycle arrest in human A549 cells assessed as accumulation at S phase at 15 nM after 24 hrs by propidium iodide staining based flow cytometry (reference value: 15 +/- 6%); format: functional; how it was run: as §1
A549 [7] = experiment: Cell cycle arrest in human A549 cells assessed as accumulation at G2/M phase at 15 nM after 24 hrs by propidium iodide staining based flow cytometry (reference value: 11 +/- 4%); format: functional; how it was run: as §1
A549 [8] = experiment: Cell cycle arrest in human A549 cells assessed as accumulation at G2/M phase at 3 nM after 24 hrs by propidium iodide staining based flow cytometry; format: functional; how it was run: as §1
A549 [9] = experiment: Cell cycle arrest in human A549 cells assessed as accumulation at sub-G0 phase at 15 nM after 24 hrs by propidium iodide staining based flow cytometry (reference value: 2 +/- 1%); format: functional; how it was run: as §1
HT-29 [10] = experiment: Downregulation of hTERT gene expression in human HT-29 cells assessed as hTERT mRNA level at […] after 48 hrs by RT-PCR method (reference value: 100%); format: functional
HT-29 [11] = experiment: Downregulation of VEGF gene expression in human HT-29 cells assessed as VEGF mRNA level at […] after 48 hrs by RT-PCR method (reference value: 100%); format: functional
A549 [12] = experiment: Cell cycle arrest in human A549 cells assessed as accumulation at G2/M phase at 50 nM after 24 hrs by propidium iodide staining based flow cytometry (reference value: 11 +/- 4%); format: functional; how it was run: as §1
A549 [13] = experiment: Cell cycle arrest in human A549 cells assessed as accumulation at sub-G0 phase at 50 nM after 24 hrs by propidium iodide staining based flow cytometry (reference value: 2 +/- 1%); format: functional; how it was run: as §1
A549 [14] = experiment: Cell cycle arrest in human A549 cells assessed as accumulation at G0/G1 phase at 50 nM after 24 hrs by propidium iodide staining based flow cytometry (reference value: 73 +/- 3%); format: functional; how it was run: as §1
A549 [15] = experiment: Cell cycle arrest in human A549 cells assessed as accumulation at S phase at 50 nM after 24 hrs by propidium iodide staining based flow cytometry (reference value: 15 +/- 6%); format: functional; how it was run: as §1
A549 [16] = experiment: Cell cycle arrest in human A549 cells assessed as accumulation at G0/G1 phase at 20 nM after 24 hrs by propidium iodide staining based flow cytometry (reference value: 73 +/- 3%); format: functional; how it was run: as §1
A549 [17] = experiment: Cell cycle arrest in human A549 cells assessed as accumulation at sub-G0 phase at 20 nM after 24 hrs by propidium iodide staining based flow cytometry (reference value: 2 +/- 1%); format: functional; how it was run: as §1
A549 [18] = experiment: Cell cycle arrest in human A549 cells assessed as accumulation at G2/M phase at 20 nM after 24 hrs by propidium iodide staining based flow cytometry (reference value: 11 +/- 4%); format: functional; how it was run: as §1
A549 [19] = experiment: Cell cycle arrest in human A549 cells assessed as accumulation at S phase at 20 nM after 24 hrs by propidium iodide staining based flow cytometry (reference value: 15 +/- 6%); format: functional; how it was run: as §1
HT-29 [20] = experiment: Inhibition of VEGF protein secretion in human HT-29 cells assessed as VEGF protein level at 3 nM after 48 hrs by ELISA (reference value: 100%); format: functional; set-up: scale not given: the % may be the effect or the level left
How it was run: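 HT-29 cells (1.5 x 10^5 per well, six-well plate) seeded 24 h, then treated 48 h with DMSO control; secreted VEGF in culture supernatant measured by human VEGF ELISA kit, expressed as percentage of control. At least three measurements.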

HT-29 [21] = experiment: Downregulation of c-Myc gene expression in human HT-29 cells assessed as c-Myc mRNA level at 3 nM after 48 hrs by RT-PCR method (reference value: 100%); format: functional
How it was run: (§2)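 HT-29 cells (1.5 x 10^5 per well, six-well plate) seeded 24 h, then exposed 48 h with DMSO control; total RNA extracted, target mRNA quantified by TaqMan RT-qPCR, normalized to β-actin, expressed as percentage of control. At least three measurements; one-sample t-tests.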

HT-29 [22] = experiment: Downregulation of VEGF gene expression in human HT-29 cells assessed as VEGF mRNA level at 3 nM after 48 hrs by RT-PCR method (reference value: 100%); format: functional; how it was run: as §2
A549 [23] = experiment: Cell cycle arrest in human A549 cells assessed as accumulation at G2/M phase at antiproliferative IC50 after 24 hrs by propidium iodide staining based flow cytometry; format: functional
How it was run: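 A549 cells kept in DMEM (1 g/L glucose, 2 mM glutamine, antibiotics, amphotericin B, 10% FBS), treated 24 h with compound from 10 mM DMSO stock; fixed, RNase-treated, stained with propidium iodide, DNA content read by flow cytometry for phase distribution. Average (±SD) of two experiments.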

HT-29 [24] = experiment: Downregulation of hTERT gene expression in human HT-29 cells assessed as hTERT mRNA level at 3 nM after 48 hrs by RT-PCR method (reference value: 100%); format: functional; how it was run: as §2
HT-29 [25] = experiment: Downregulation of c-Myc gene expression in human HT-29 cells assessed as c-Myc mRNA level at 10 nM after 48 hrs by RT-PCR method (reference value: 100%); format: functional
How it was run: (§3)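 HT-29 cells were taken at 70–80% confluence and seeded at 1.5 x 10^5 per well. After 24 h they were exposed to compound for 48 h. Total RNA was isolated and TaqMan RT-qPCR run for VEGF-A, c-MYC and hTERT, normalized to β-actin. Expression is given as percent of DMSO control, with at least three measurements and one-sample t-tests.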

HT-29 [26] = experiment: Downregulation of hTERT gene expression in human HT-29 cells assessed as hTERT mRNA level at 10 nM after 48 hrs by RT-PCR method (reference value: 100%); format: functional; how it was run: as §3
HT-29 [27] = experiment: Downregulation of VEGF gene expression in human HT-29 cells assessed as VEGF mRNA level at 10 nM after 48 hrs by RT-PCR method (reference value: 100%); format: functional; how it was run: as §3
HT-29 [28] = experiment: Inhibition of VEGF protein secretion in human HT-29 cells assessed as VEGF protein level at 10 nM after 48 hrs by ELISA (reference value: 100%); format: functional; set-up: scale not given: the % may be the effect or the level left
A549 [29] = experiment: Cell cycle arrest in human A549 cells assessed as accumulation at G2/M phase at 0.5 times antiproliferative IC50 after 24 hrs by propidium iodide staining based flow cytometry; format: functional; how it was run: as §1

Compound | IC50 (HT-29 [1]) [nM] | IC50 (HEK293) [nM] | IC50 (A549 [2]) [nM] | IC50 (MCF7) [nM] | Activity (A549 [3]) [%] | Activity (A549 [6]) [%] | Activity (A549 [7]) [%] | Activity (A549 [9]) [%] | further results
COc1cc2c(c(OC)c1OC)-c1ccc(OC)c(=O)cc1[C@@H](NC(=O)CC1CCCCC1)CC2 | 8.7 | 10.5 | 19.4 | 9 | – | – | – | – | –
COc1cc2c(c(OC)c1OC)-c1ccc(OC)c(=O)cc1[C@@H](NC(=O)c1ccccc1Cl)CC2 | 2.3 | 5.93 | 13 | 4.5 | 11 | 26 | 55 | 3 | Activity (HT-29 [4]): 54%; Activity (HT-29 [5]): 38%; Activity (A549 [8]): Active; Activity (HT-29 [10]): 54%; Activity (HT-29 [11]): 32%
COc1cc2c(c(OC)c1OC)-c1ccc(OC)c(=O)cc1[C@@H](NC(=O)c1ccc(Cl)cc1)CC2 | 1.79 | 10.1 | 6.6 | 6.7 | 27 | 14 | 48 | 2 | Activity (HT-29 [4]): 54%; Activity (HT-29 [5]): 37%; Activity (A549 [8]): Active; Activity (HT-29 [10]): 73%; Activity (HT-29 [11]): 37%
COc1cc2c(c(OC)c1OC)-c1ccc(OC)c(=O)cc1[C@@H](NC(=O)c1ccccc1)CC2 | 8.1 | 13 | 10 | 5 | – | – | – | – | Activity (A549 [12]): 40%; Activity (A549 [13]): 4%; Activity (A549 [14]): 29%; Activity (A549 [15]): 28%
COc1cc2c(c(OC)c1OC)-c1ccc(OC)c(=O)cc1[C@@H](NC(=O)Cc1ccccc1)CC2 | 2.84 | 3.9 | 2.8 | 2.6 | – | – | – | – | Activity (A549 [16]): 19%; Activity (A549 [17]): 5%; Activity (A549 [18]): 60%; Activity (A549 [19]): 16%
COc1cc2c(c(OC)c1OC)-c1ccc(OC)c(=O)cc1[C@@H](NC(=O)CCl)CC2 | 4.6 | 4.56 | 12.3 | 29 | 22 | 20 | 55 | 2 | Activity (HT-29 [20]): 100%; Activity (HT-29 [21]): 74%; Activity (HT-29 [22]): 76%; Activity (A549 [23]): Active; Activity (HT-29 [24]): 66%
COc1cc2c(c(OC)c1OC)-c1ccc(OC)c(=O)cc1[C@@H](NC(=O)c1cccc(Cl)c1)CC2 | 1.8 | 3 | 3.1 | 3.4 | – | – | – | – | Activity (HT-29 [4]): 48%; Activity (A549 [16]): 24%; Activity (HT-29 [5]): 20%; Activity (A549 [17]): 6%; Activity (A549 [18]): 57%; Activity (A549 [8]): Active; Activity (A549 [19]): 15%; Activity (HT-29 [10]): 59%; Activity (HT-29 [11]): 30%
COc1cc2c(c(OC)c1OC)-c1ccc(OC)c(=O)cc1[C@@H](NC(=O)c1ccc(C)cc1)CC2 | 9 | 16.1 | 8.8 | 31 | – | – | – | – | Activity (A549 [12]): 16%; Activity (A549 [13]): 13%; Activity (A549 [14]): 44%; Activity (A549 [15]): 26%
COc1cc2c(c(OC)c1OC)-c1ccc(OC)c(=O)cc1[C@@H](NC(=O)CI)CC2 | 10 | 19 | 31 | 4.1 | – | – | – | – | Activity (HT-29 [25]): 42%; Activity (HT-29 [26]): 59%; Activity (HT-29 [27]): 42%; Activity (HT-29 [28]): 89%
COc1cc2c(c(OC)c1OC)-c1ccc(OC)c(=O)cc1[C@@H](NC(=O)c1ccccc1C)CC2 | 5.7 | 9 | 2 | 2.02 | – | – | – | – | Activity (A549 [12]): 47%; Activity (A549 [13]): 8%; Activity (A549 [14]): 24%; Activity (A549 [15]): 14%
COc1cc2c(c(OC)c1OC)-c1ccc(OC)c(=O)cc1[C@@H](NC(=O)CBr)CC2 | 13.7 | 14.4 | 26 | 16.4 | 25 | 19 | 53 | 3 | Activity (HT-29 [25]): 35%; Activity (HT-29 [26]): 79%; Activity (HT-29 [27]): 44%; Activity (A549 [29]): Active; Activity (HT-29 [28]): 100%
